Experimental data taken from PMC4690987 (Journal of Medicinal Chemistry, 2015).

Experiments:
HIV-1 NL4-3 strain = assay: Antiviral assay in HIV-1 infected TZM-bl cells; format: cell-based; details: for SI HIV-1 strain NL4-3: CC50 value/IC50 value; for antiviral or cytotoxic activity: HIV-1 NL4-3
In short: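 TZM-bl cells (HeLa expressing CD4 and CCR5, with LTR-driven luciferase and β-galactosidase) were seeded at 1 ×10^4 cells/well in DMEM/10% FBS and left to adhere overnight. Cells were infected with HIV-1 NL4-3 or BaL at MOI 0.5, treated with serial dilutions of test compound, and incubated at 37 °C for 48 h. IC50 was taken as 50% inhibition of LTR-luciferase signal. CC50 came from parallel MTT on mock-infected cells. SI = CC50/IC50.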

Cytotoxicity assay = format: cell-based; details: human, uninfected (mock-infected) TZM-bl cells
In short: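 Run in parallel with the antiviral assay, under the same conditions but on uninfected TZM-bl cells (1 ×10^4 cells/well, seeded overnight, test compound in serial dilution, 37 °C, 48 h). Viability was read by MTT absorbance. CC50 was the concentration that reduced absorbance of mock-infected cells by 50%.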

[1] = cited from earlier work
LTR-IV G4 [2] = assay: SPR analysis; parameters: species or system HIV-1; details: read-out: KD LTR-IV G4 (SPR); 25 °C, HEPES-KCl buffer, 1:1 binding model
In short: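 5′-biotinylated oligonucleotides folded (95 °C for 5 min, cooled to room temperature), diluted to 30 nM and captured on a streptavidin chip to about 500 RU, with an empty reference cell. Running buffer was 0.01 M HEPES pH 7.4, 0.2 M KCl, 3 mM EDTA. Test compound run at 25–200 nM, 30 μL/min, with 280 s contact and 360 s dissociation. Surface regenerated with 10 mM glycine pH 2.0. Sensorgrams buffer-corrected and fitted to a 1:1 model. At least two independent runs, χ2 below 0.2.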

LTR-IV G4 [3] = assay: FRET melting assay; format: binding, HIV-1; details: for stabilization (ΔTm, FRET) at 4-fold c-exNDI:DNA molar ratio: 25 °C is the maximum increase measurable, data not shown
In short: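 Oligonucleotide labelled with FAM at the 5′ end and TAMRA at the 3′ end, 0.25 μM, folded in lithium cacodylate buffer with 100 mM potassium, plus equimolar test compound. After equilibration at 4 °C, FAM emission was followed from 30 to 95 °C at 1 °C/min. Profiles were normalized, and Tm was the temperature at 0.5 normalized fluorescence.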

HIV-1 NL4-3 = assay: HIV-1 entry assay; format: cell-based; details: TZM-bl cells, virus production at 31 h pi; 2 50–100 nM, AZT 0.5 μg/mL, DS 100 μg/mL
In short: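 TZM-bl cells (HeLa stably expressing CD4, CCR5 and HIV-1 LTR-driven luciferase) were grown in DMEM/10% FBS. Cells were seeded at 1 × 10^4 per well and allowed to adhere overnight, then infected with HIV-1 NL4-3 at MOI 0.5 and kept at 37 °C. Test compound or reference agents were added at 0, 1 or 2 h pi. At 31 h cells were PBS-washed and virus production was read as LTR-luciferase RLU.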

| Compound | SI HIV-1 strain NL4-3 (HIV-1 NL4-3 strain) | CC50 (Cytotoxicity assay) [µM] | pKa of the (CH2)3NHMe2+ moieties [1] | Kd (LTR-IV G4 [2]) [µM] | stabilization (ΔTm, FRET) at 4-fold c-exNDI:DNA molar ratio (LTR-IV G4 [3]) | difference in stabilization of LTR-IV G4s vs hTel G4 (LTR-IV G4 [3]; FRET, equimolar amounts) [°C] | antiviral or cytotoxic activity (HIV-1 NL4-3 strain) | antiviral activity as a function of time of addition (0, 1, 2 h pi) (HIV-1 NL4-3) |
| --- | --- | --- | --- | --- | --- | --- | --- | --- |
| CN(C)CCCn1c(=O)c2ccc3c(=O)n(CCCN(C)C)c(=O)c4c5[nH]c6cc(C(=O)O)ccc6[nH]c5c(c1=O)c2c34 [Compound 6] | >5 | > 5 | > 8.1 |  |  |  |  |  |
| CN(C)CCCn1c(=O)c2cc(Br)c3c(=O)n(CCCN(C)C)c(=O)c4c5[nH]c6ccc(C(=O)O)cc6[nH]c5c(c1=O)c2c34 [Compound 7] | >6 | > 5 | > 8.1 | 0.0216 |  |  |  |  |
| CN(C)CCCn1c(=O)c2cc(Br)c3c(=O)n(CCCN(C)C)c(=O)c4c5[nH]c6ncccc6[nH]c5c(c1=O)c2c34 [Compound 8] | 7.2 | 0.458 ± 0.054 |  |  |  |  |  |  |
| CN(C)CCCNc1cc2c(=O)n(CCCN(C)C)c(=O)c3c4[nH]c5ccccc5[nH]c4c4c(=O)n(CCCN(C)C)c(=O)c1c4c23 [Compound 9] | 2.2 | 1.76 ± 0.0625 |  |  |  |  |  |  |
| C[N+](C)(C)CCCn1c(=O)c2ccc3c(=O)n(CCC[N+](C)(C)C)c(=O)c4c5[nH]c6ccccc6[nH]c5c(c1=O)c2c34.[I-].[I-] [Compound 10] |  | > 5 |  | 0.0017 | above 25 °C | ≥ 6 | did not display any antiviral or cytotoxic activity |  |
| C[N+](C)(C)CCCn1c(=O)c2cc(Br)c3c(=O)n(CCC[N+](C)(C)C)c(=O)c4c5[nH]c6ccccc6[nH]c5c(c1=O)c2c34.[I-].[I-] [Compound 11] |  | > 5 |  | 0.0129 | above 25 °C |  | did not display any antiviral or cytotoxic activity |  |
| dextran sulfate [DS] |  |  |  |  |  |  |  | exhibited antiviral effect only when added at 0 h pi |
